Assay results reported in ChEMBL document CHEMBL2203117, “Synthesis and biological activities of N-(3-carboxylpropyl)-5-amino-2-hydroxy-3-tridecyl-1,4-benzoquinone and analogues” (2012).
Calls of active or inactive are those of the source. No cut-off for these calls is given here.

Columns and labels:
[1] = tested on: GM15850; assay: Protection against DEM-induced loss of mitochondrial membrane potential in human GM15850 cells at 5 uM after 16 hrs using TMRM/JC-1 staining by flow cytometry analysis relative to control; type: functional
Outline: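 FRDA lymphocytes were pretreated with compound for 16 h, then given 5 mM DEM for 140 min. Cells were washed twice with PBS and stained with 250 nM TMRM in PBS-glucose for 15 min at 37 °C in the dark. Flow cytometry read the FL2-H channel (488 nm excitation), 10 000 events, with FCCP as the depolarized control. Result is the % of cells with intact Δψm (top right quadrant). Mean ± SEM of three experiments in duplicate.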

[2] = tested on: CCRF-CEM; assay: Antioxidant activity in human CEM cells assessed as inhibition of glutathione depletion-induced ROS production at 5 uM after 16 hrs using DCFH-DA staining by flow cytometry analysis; type: functional, cell-based
Outline: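 CEM leukemia lymphocytes (5 × 10⁵ cells in 1 mL) were given compound for 16 h at 37 °C in 5% CO2. They were then exposed to 5 mM diethyl maleate for 40 min to deplete GSH. After a PBS wash they were stained with 10 μM DCFH-DA in PBS with 20 mM glucose for 20 min at 37 °C in the dark. DCF fluorescence was read by flow cytometry (488 nm excitation, FL1-H), 10 000 events. Mean ± SEM of two experiments, each in duplicate.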

[3] = tested on: GM15850; assay: Antioxidant activity in human GM15850 cells assessed as inhibition of glutathione depletion-induced ROS production at 5 uM after 16 hrs using DCFH-DA staining by flow cytometry analysis; type: functional, cell-based
Outline: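 FRDA lymphocytes (5 × 10⁵ cells in 1 mL) were pretreated with compound for 16 h at 37 °C in 5% CO2. GSH was then depleted with 5 mM diethyl maleate for 80 min. Cells were washed and loaded with 10 μM DCFH-DA in PBS with 20 mM glucose for 20 min at 37 °C in the dark. DCF was measured by flow cytometry (488 nm, FL1-H), 10 000 events. Two experiments in duplicate, mean ± SEM.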

[4] = Antioxidant activity in human GM15850 cells assessed as inhibition of glutathione depletion-induced lipid peroxidation at 10 uM after 16 hrs using C11-BODIPY581/591 by FACS analysis relative to control; type: functional; design: scale not given: the % may be the effect or the level left
Outline: (§1)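 FRDA lymphocytes at 5 × 10⁵ cells/mL received compound (5 or 10 μM final) for 16 h at 37 °C. Cells were loaded with 1 μM C11-BODIPY581/591 in phenol red-free RPMI for 30 min in the dark, then stressed with 5 mM DEM for 2 h. After washing, green (oxidized) fluorescence was read by FACS, 10 000 events. Scavenging % = [(100 − % mean)/(100 − % mean of untreated control)] × 100. Duplicates, three independent experiments.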

[5] = Antioxidant activity in human GM15850 cells assessed as inhibition of glutathione depletion-induced lipid peroxidation at 5 uM after 16 hrs using C11-BODIPY581/591 by FACS analysis relative to control; type: functional; design: scale not given: the % may be the effect or the level left; outline: as §1
[6] = tested on: GM15850; assay: Cytoprotective activity in human GM15850 cells assessed as glutathione depletion-induced reduction of cell viability at 0.125 uM after 17 hrs by trypan blue exclusion assay relative to control; type: functional
Outline: (§2)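 FRDA lymphocytes were grown in RPMI 1640 with 15% fetal calf serum and 2 mM glutamine. Cells seeded at 5 × 10⁵ cells/mL were preincubated with compound for 17 h at 37 °C, then given 5 mM DEM for a further 6 h. Viability was scored by 0.4% trypan blue exclusion on a hemacytometer, counting at least 500 cells per group. Values are % of the untreated control (100%). Mean ± SEM, n = 3.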

[7] = tested on: GM15850; assay: Cytoprotective activity in human GM15850 cells assessed as glutathione depletion-induced reduction of cell viability at 0.25 uM after 17 hrs by trypan blue exclusion assay relative to control; type: functional; outline: as §2
[8] = tested on: GM15850; assay: Cytoprotective activity in human GM15850 cells assessed as glutathione depletion-induced reduction of cell viability at 2.5 uM after 17 hrs by trypan blue exclusion assay relative to control; type: functional; outline: as §2
[9] = tested on: GM15850; assay: Cytoprotective activity in human GM15850 cells assessed as glutathione depletion-induced reduction of cell viability at 5 uM after 17 hrs by trypan blue exclusion assay relative to control; type: functional; outline: as §2

CCCCCCCCCCCCCC1=C(OC)C(=O)C=C(NCCCC(=O)OC(C)(C)C)C1=O
Activity [1]: 85% | Activity [2]: Active | Activity [3]: Active | Activity [4]: 86% | Activity [5]: 72% | Activity [6]: 48% | Activity [7]: 58% | Activity [8]: 84% | Activity [9]: 93%

CCCCCCCCCCCCCC1=C(OC)C(=O)C=C(NCCCC(=O)O)C1=O
Activity [1]: 60% | Activity [2]: Active | Activity [3]: Active | Activity [4]: 51% | Activity [5]: 41% | Activity [9]: 74%

CCCCCCCCCCCCCC1=C(O)C(=O)C=C(NCCCC(=O)O)C1=O
Activity [1]: 27% | Activity [2]: Active | Activity [3]: Active | Activity [4]: 24% | Activity [5]: 8% | Activity [9]: 36%

CCCCCCCCCCCCCC1=C(O)C(=O)C=C(NCCCC(=O)OC(C)(C)C)C1=O
Activity [1]: 40% | Activity [2]: Active | Activity [3]: Active | Activity [4]: 37% | Activity [5]: 26% | Activity [9]: 50%
